Experimental data published in ChEMBL document CHEMBL1152542, “Synthesis of pentopyranosyl-containing thiodisaccharides. Inhibitory activity against beta-glycosidases” (Bioorg Med Chem, 2009).
pKi: −log10 of the molar value. The source made the active and inactive calls. No cut-off for these calls is given here.

Columns and labels:
[1] = target: Beta-galactosidase (Escherichia coli) (UniProt Q8VNN2); assay: Inhibition of Escherichia coli beta-galactosidase assessed as formation of o-nitrophenol at 0.01 to 0.05 mM after 10 mins by visible absorption spectroscopy
In short: (§1)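 E. coli β-galactosidase (0.3 U) was incubated with o-nitrophenyl β-D-galactopyranoside (0.2–5.0 mM) in 100 mM sodium phosphate, pH 7.3, containing 1.2 mM MgCl₂ and 100 mM 2-mercaptoethanol, with or without inhibitor, for 10 min at 37 °C. The reaction was quenched with 0.2 M sodium borate, pH 10.0, and released o-nitrophenol was read at 410 nm.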

[2] = target: Beta-galactosidase (Escherichia coli, UniProt Q8VNN2); assay: Inhibition of Escherichia coli beta-galactosidase by Lineweaver-Burke plot analysis
In short: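 Kinetics of E. coli β-galactosidase with o-nitrophenyl β-D-galactopyranoside (0.2–5.0 mM) in 100 mM sodium phosphate, pH 7.3, with 1.2 mM MgCl₂ and 100 mM 2-mercaptoethanol, 10 min at 37 °C, borate quench, absorbance at 410 nm. Inhibitor was tested at 0, 0.40, 0.80 and 1.20 mM, and data were analysed by Lineweaver–Burk double-reciprocal plot.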

[3] = target: Beta-galactosidase (Escherichia coli) (UniProt Q8VNN2); assay: Inhibition of Escherichia coli beta-galactosidase assessed as formation of o-nitrophenol at 0.4 to 1.2 mM after 10 mins by visible absorption spectroscopy; in short: as §1
[4] = target: T1, Exo-1,4-beta-xylosidase xlnD (Aspergillus niger) (UniProt O00089); assay: Inhibition of Aspergillus niger beta-xylosidase at 10 mM after 15 mins by visible absorption spectroscopy
T1 sequence (whole entry): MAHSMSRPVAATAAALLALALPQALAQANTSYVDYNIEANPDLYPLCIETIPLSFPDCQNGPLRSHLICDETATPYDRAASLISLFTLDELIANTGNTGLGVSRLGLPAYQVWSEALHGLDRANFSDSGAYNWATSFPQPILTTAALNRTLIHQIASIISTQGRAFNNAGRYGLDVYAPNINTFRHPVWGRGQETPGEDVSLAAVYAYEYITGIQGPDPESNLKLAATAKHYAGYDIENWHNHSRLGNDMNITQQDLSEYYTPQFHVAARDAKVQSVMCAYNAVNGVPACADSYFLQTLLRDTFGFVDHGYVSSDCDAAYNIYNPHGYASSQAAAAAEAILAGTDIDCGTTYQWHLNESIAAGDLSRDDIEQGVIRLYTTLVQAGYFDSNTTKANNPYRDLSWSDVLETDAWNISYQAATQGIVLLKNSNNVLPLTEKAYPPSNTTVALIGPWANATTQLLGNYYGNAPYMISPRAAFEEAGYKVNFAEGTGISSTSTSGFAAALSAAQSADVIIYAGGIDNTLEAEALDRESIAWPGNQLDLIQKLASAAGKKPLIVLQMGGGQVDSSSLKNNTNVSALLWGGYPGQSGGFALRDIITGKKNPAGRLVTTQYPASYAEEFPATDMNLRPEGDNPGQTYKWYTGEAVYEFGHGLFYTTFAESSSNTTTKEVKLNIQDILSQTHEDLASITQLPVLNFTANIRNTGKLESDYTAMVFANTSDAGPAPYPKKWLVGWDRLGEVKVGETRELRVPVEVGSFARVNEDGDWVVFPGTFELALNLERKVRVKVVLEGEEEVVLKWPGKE
In short: (§2)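 A. niger β-xylosidase (0.04 U) was incubated with p-nitrophenyl β-D-xylopyranoside (0.5–10.0 mM) in 50 mM sodium acetate, pH 5.0, with or without inhibitor (2.0–10.0 or 5.0–15.0 mM) for 15 min at 25 °C. The reaction was stopped with 0.2 M sodium borate, pH 10.0, and absorbance was read at 400 nm.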

[5] = system: Prunus dulcis; assay: Inhibition of almond beta-glucosidase at 4 to 6 mM after 15 mins by visible absorption spectroscopy
In short: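 Almond β-glucosidase (2.0 mU) was incubated with p-nitrophenyl β-D-glucopyranoside (0.5–10.0 mM) in 50 mM sodium acetate, pH 5.6, with or without inhibitor (4.0–6.0 mM) for 15 min at 37 °C. The reaction was stopped with sodium borate, pH 10.0, and absorbance was read at 400 nm.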

[6] = target: Beta-galactosidase (Escherichia coli) (UniProt Q8VNN2); assay: Inhibition of Escherichia coli beta-galactosidase assessed as formation of o-nitrophenol at 0.6 to 4 mM after 10 mins by visible absorption spectroscopy
[7] = target: T1, Exo-1,4-beta-xylosidase xlnD (Aspergillus niger); assay: Inhibition of Aspergillus niger beta-xylosidase at 15 mM after 15 mins by visible absorption spectroscopy; in short: as §2

Sequence of Beta-galactosidase (Escherichia coli) (Q8VNN2 whole entry, looked up): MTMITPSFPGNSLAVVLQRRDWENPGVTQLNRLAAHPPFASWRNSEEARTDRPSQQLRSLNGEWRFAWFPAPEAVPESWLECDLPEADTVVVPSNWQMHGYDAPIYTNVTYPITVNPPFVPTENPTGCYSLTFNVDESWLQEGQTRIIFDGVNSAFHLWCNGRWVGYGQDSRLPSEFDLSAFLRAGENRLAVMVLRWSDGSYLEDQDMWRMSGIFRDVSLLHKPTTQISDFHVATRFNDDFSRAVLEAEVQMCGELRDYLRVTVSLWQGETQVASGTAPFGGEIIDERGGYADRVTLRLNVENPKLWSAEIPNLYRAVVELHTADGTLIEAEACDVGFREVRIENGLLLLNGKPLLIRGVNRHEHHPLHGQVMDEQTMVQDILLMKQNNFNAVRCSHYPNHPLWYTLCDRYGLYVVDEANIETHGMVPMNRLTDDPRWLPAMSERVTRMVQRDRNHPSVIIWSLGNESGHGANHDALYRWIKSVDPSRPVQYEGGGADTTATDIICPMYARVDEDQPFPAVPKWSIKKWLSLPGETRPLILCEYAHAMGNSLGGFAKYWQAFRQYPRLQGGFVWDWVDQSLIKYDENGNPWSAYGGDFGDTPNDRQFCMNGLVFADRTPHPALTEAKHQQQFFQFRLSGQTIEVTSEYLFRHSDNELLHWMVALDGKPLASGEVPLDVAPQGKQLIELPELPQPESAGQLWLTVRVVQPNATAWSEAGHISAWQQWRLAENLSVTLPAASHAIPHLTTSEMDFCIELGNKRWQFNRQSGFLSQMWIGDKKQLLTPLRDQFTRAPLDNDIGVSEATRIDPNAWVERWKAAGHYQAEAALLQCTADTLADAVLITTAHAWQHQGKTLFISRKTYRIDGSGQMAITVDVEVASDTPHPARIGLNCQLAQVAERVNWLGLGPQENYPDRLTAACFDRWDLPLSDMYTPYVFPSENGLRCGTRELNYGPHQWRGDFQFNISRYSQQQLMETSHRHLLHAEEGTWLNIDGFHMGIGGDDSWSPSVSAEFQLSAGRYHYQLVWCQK
Sequence of Beta-galactosidase (Q8VNN2 whole entry): as the sequence (Q8VNN2 whole entry, looked up) above

Activity [1] | pKi [2] | Activity [3] | inhibition [4] | inhibition [5] | inhibition [6] | inhibition [7] | Structure (SMILES)
Active | 4.49 |  |  |  |  |  | OC[C@H]1O[C@@H](S[C@@H]2CO[C@@H](OCc3ccccc3)[C@@H](O)C2)[C@H](O)[C@@H](O)[C@H]1O
 | 3.10 | Active |  |  |  |  | OC[C@H]1O[C@@H](S[C@@H]2CO[C@@H](OCc3ccccc3)[C@H](O)C2)[C@H](O)[C@@H](O)[C@H]1O
 | 3.92 |  | inactive | inactive | inactive |  | CC(C)O[C@H]1O[C@H](CO)[C@H](S[C@@H]2OC[C@@H](O)[C@H](O)[C@H]2O)C[C@@H]1O
 | 3.80 |  |  | inactive | inactive | inactive | CC(C)O[C@H]1O[C@H](CO)[C@H](S[C@@H]2OC[C@@H](O)[C@H](O)[C@H]2O)C[C@H]1O
